These results are taken from ChEMBL document CHEMBL2029317, “(Z)-2-(2-bromophenyl)-3-{[4-(1-methyl-piperazine)amino]phenyl}acrylonitrile (DG172): an orally bioavailable PPARβ/δ-selective ligand with inverse agonistic properties” (J Med Chem, 2012).

SMILES strings stand for the structures. The source made the active and inactive calls. The calls are words filed in the database; no cut-off is given here.

For one experiment, the target named is T1, Peroxisome proliferator-activated receptor delta (Mus musculus, UniProt P35396).
T1 sequence (P35396 whole entry): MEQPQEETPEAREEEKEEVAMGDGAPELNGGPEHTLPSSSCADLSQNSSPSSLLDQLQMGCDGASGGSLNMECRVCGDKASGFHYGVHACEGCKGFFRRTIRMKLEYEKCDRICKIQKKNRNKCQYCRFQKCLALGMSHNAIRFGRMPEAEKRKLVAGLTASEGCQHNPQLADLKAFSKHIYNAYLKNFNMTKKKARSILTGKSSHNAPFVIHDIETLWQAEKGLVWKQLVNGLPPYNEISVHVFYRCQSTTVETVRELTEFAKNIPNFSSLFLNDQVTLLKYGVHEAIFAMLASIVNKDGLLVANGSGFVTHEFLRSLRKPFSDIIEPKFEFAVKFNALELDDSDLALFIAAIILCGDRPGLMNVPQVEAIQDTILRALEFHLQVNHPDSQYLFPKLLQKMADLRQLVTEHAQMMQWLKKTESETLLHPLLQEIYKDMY
Put plainly: Inverse agonist activity at PPARbeta/delta in mouse C2C12 cells assessed as inhibition of Angptl4 expression after 24 hrs by RT-qPCR analysis. In kind it is functional, cell-based. (Quantitative PCR measures a nucleic acid by following its amplification.)
Regarding `CN(C)c1ccc(/C=C(\C#N)c2ccccc2)cc1`, the half-maximal inhibitory concentration (IC50) (usually the concentration that gives 50% inhibition) was above 500 nM.

The target in the next experiment is T2, Peroxisome proliferator-activated receptor delta (Mus musculus) (UniProt P35396).
T2 sequence (whole entry): T1 sequence (P35396 whole entry)
The experiment is described as follows: Antagonist activity at PPARbeta/delta in mouse NIH3T3 cells coexpressing LexA assessed as decrease in L165,041-induced transcriptional activation at 1 uM after 48 hrs by luciferase reporter gene assay relative to control. It counts as functional, cell-based. The method, boiled down:
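NIH3T3 cells were transfected with LexA-PPARα, -PPARβ/δ or -PPARγ fusion plasmids plus the 7L-TATAi luciferase reporter. From 4 h post-transfection, cells received inhibitory ligand (1 μM) for 48 h. Agonists followed: GW7647 300 nM (PPARα), L165,041 1 μM (PPARβ/δ) or GW1929 300 nM (PPARγ), or agonist solvent. Induction is luciferase activity with agonist relative to solvent; triplicates with t test.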
(In general: A reporter such as luciferase makes a cellular process visible.)
With `N#C/C(=C\c1ccc(N2CCCCC2)cc1)c1ccccc1`, the result was Active.

The target in a further experiment is T2, Peroxisome proliferator-activated receptor delta (Mus musculus). Put plainly: Displacement of fluormone Pan-PPAR Green from mouse recombinant GST-tagged PPARbeta/delta LBD at 1 uM after 60 mins by TR-FRET assay. Summed up: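 Competitive binding by LanthaScreen TR-FRET: recombinant GST-PPARβ/δ LBD, detected through a terbium-labelled anti-GST antibody, was incubated with Fluormone Pan-PPAR Green. Compound was tested at 1 μM. Read-out is the 520 nm/495 nm emission ratio after terbium excitation, as averages of triplicates ± SD.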
Background: TR-FRET usually uses a lanthanide donor and a delayed reading to cut background.
Take `COc1ccc(/C(C#N)=C/c2ccc(N(C)C)cc2)cc1`: the outcome was Active.

Take `CN(C)c1ccc(/C=C/C=C(\C#N)c2ccccc2)cc1`: the result was inactive.

`CN(C)c1ccc(/C=C(\C#N)c2ccccc2F)cc1`: the result was Active.

For `CN(C)c1ccc(/C=C(\C#N)c2ccc([N+](=O)[O-])cc2)cc1`, the result was Active.

`CN(C)c1ccc(/C=C(\C#N)c2ccc(F)cc2)cc1`: the result was Active.

For `CN(C)c1ccc(CC(C#N)c2ccccc2)cc1` (racemic), the result was inactive.

With `CC1CCN(c2ccc(/C=C(\C#N)c3ccccc3)cc2)CC1`, the result was Active.

As for `CN(C)c1ccc(/C=C(\C#N)c2ccccc2[N+](=O)[O-])cc1`, the result was Active.

As for `CN(C)c1ccc(/C=C(\C#N)c2ccccc2I)cc1`, the outcome was Active.

On to `CN(C)c1ccc(/C=C(\C#N)c2ccccc2Br)cc1`, for which the outcome was Active.

As to `N#C/C(=C\c1ccccc1Br)c1ccccc1`, the outcome was Active.

As for `COc1ccc(/C=C(\C#N)c2ccccc2)cc1`, the outcome was Active.

Regarding `N#C/C(=C\c1ccc(N)cc1)c1ccccc1`, the outcome was Active.

As for `N#C/C(=C\c1ccc(N2CCNCC2)cc1)c1ccccc1`, the outcome was Active.

Regarding `N#C/C(=C\c1ccc(Br)cc1)c1ccccc1`, the result was Active.

In the case of `N#C/C(=C\c1ccc(C(F)(F)F)cc1)c1ccccc1`, the outcome was Active.

With `CN(C)c1ccc(/C=C(\C#N)c2ccccc2C#N)cc1`, the result was Active.

Consider `CN(C)Cc1ccc(/C=C(\C#N)c2ccccc2)cc1`, for which the result was Active.

For `N#C/C(=C\c1ccc(Cl)cc1)c1ccccc1`, the result was Active.

As to `CN(C)c1ccc(/C=C(\C#N)c2ccccc2C(F)(F)F)cc1`, the result was Active.

As to `N#C/C(=C\c1ccc(N2CCCCC2)cc1)c1ccccc1`, the result was Active.

For the compound `N#C/C(=C\c1ccc(NC2CCCCC2)cc1)c1ccccc1`, the result was Active.

`N#C/C(=C\c1cccc(Br)c1)c1ccccc1`: the result was Active.

Turning to `N#C/C(=C\c1ccc(N2CCOCC2)cc1)c1ccccc1`, the outcome was Active.

Turning to `COc1ccccc1/C(C#N)=C/c1ccc(N(C)C)cc1`, the outcome was Active.

On to `N#C/C(=C\c1ccc(N2CCCC2)cc1)c1ccccc1`, for which the result was Active.

Regarding `CN(C)c1ccc(C(C#N)=Cc2ccccc2)cc1`, the outcome was inactive.

In the case of `CN(C)c1ccc(/C=C(\C#N)c2ccc(Cl)cc2)cc1`, the outcome was Active.

In the case of `CN(C)c1ccc(/C=C/c2ccccc2)cc1`, the result was inactive.

In the case of `N#C/C(=C\c1ccccc1)c1ccccc1`, the outcome was Active.

`CN(C)c1ccc(/C=C(\C#N)c2cccc(Cl)c2)cc1`: the outcome was Active.

As for `CN1CCN(c2ccc(/C=C(\C#N)c3ccccc3)cc2)CC1`, the result was Active.

As to `N#C/C(=C\c1ccc(N2CCCCCC2)cc1)c1ccccc1`, the outcome was Active.

On to `N#C/C(=C\c1ccc(Nc2ccccc2)cc1)c1ccccc1`, for which the result was Active.
